# Measured values from paper PMC3573876 (The Journal of antibiotics, 2012).
# How the values were obtained:
# [1] = test system: activated p65 subunits of NF-κB in the nucleus of HeLa cells; assay: ELISA based NF-κB p65 inhibitory assay; assay type: cell-based, human; conditions: for IC50: read-out: NF-κB inhibitory activity IC50 values, p65 binding, HeLa cells, ELISA
# Cytotoxicity assay [2] = assay type: cell-based; conditions: human, NCI-H460 large cell lung carcinoma cells
# Outline: (§1)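 Cells were exposed continuously to the test compound for 72 h, then stained with sulforhodamine B. IC50 was the concentration that reduced staining by 50% relative to untreated controls. Positive controls were run alongside. MCF-7 came from a cancer-centre stock, NCI-H460 from ATCC, and SF-268 from the NCI Developmental Therapeutics Program.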
# Cytotoxicity assay [3] = assay type: cell-based; conditions: human, SF-268 astrocytoma cells
# Outline: as §1
# Cytotoxicity assay [4] = assay type: cell-based; conditions: human, MCF-7 breast carcinoma cells
# Outline: as §1
# Cytotoxicity assay [5] = assay type: cell-based; conditions: human
# Cytotoxicity assay [6] = assay type: cell-based; conditions: human; remark: listed apart in the source
# [7] = test system: epidermal growth factor receptor (EGFR); conditions: cell-free ELISA assay; cited from earlier work
# [8] = test system: vascular endothelial growth factor receptor-1/fms-like tyrosine kinase-1 (VEGFR-1/Flt-1); conditions: cell-free ELISA assay; cited from earlier work
# [9] = test system: human epidermal growth factor receptor-2 (HER2/ErbB-2); conditions: cell-free ELISA assay; cited from earlier work
# EGFR tyrosine kinase = EGFR tyrosine kinase (Homo sapiens, UniProt P00533); assay: EGFR enzymatic assay; assay type: biochemical; conditions: read-out: EGFR inhibition IC50; luminescence kinase assay
# A549 (adenocarcinoma) = conditions: A549 human cell line; cited from earlier work
# [10] = test system: HepG2 (hepatocellular carcinoma); conditions: HepG2 human cell line; cited from earlier work
# Chain of EGFR tyrosine kinase (P00533 25-1210): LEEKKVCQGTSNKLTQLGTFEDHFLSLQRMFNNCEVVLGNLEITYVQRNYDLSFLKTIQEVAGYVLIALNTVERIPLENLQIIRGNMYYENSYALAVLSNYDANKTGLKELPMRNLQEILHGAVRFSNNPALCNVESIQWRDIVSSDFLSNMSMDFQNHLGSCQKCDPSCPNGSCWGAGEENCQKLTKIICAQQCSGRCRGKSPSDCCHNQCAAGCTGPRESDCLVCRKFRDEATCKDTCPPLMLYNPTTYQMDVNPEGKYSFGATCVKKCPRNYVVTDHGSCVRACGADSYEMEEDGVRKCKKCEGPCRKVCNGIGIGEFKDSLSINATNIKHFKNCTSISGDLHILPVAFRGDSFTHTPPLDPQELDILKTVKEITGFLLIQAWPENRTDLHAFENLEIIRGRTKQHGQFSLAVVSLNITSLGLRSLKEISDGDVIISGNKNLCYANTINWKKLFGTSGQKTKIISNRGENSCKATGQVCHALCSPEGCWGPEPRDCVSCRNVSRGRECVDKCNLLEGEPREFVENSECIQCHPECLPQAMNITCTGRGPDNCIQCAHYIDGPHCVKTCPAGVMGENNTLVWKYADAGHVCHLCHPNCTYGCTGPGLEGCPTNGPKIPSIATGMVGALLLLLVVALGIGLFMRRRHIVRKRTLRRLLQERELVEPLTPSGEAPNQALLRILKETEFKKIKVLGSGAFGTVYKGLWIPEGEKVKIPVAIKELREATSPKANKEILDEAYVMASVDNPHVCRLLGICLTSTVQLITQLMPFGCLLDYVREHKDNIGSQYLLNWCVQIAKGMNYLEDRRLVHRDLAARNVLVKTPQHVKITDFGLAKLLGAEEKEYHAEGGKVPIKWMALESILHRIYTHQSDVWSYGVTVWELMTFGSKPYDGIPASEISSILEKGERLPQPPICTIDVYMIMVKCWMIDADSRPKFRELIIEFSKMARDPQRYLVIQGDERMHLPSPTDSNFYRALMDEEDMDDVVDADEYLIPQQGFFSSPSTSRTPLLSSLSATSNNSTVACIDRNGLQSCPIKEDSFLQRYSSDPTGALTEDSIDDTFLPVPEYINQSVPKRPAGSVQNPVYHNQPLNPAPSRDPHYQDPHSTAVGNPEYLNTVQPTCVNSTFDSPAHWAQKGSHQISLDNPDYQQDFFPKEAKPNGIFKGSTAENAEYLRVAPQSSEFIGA
compound,measurement,setting,value
Sch 52901 [Sch 52900 (5)],IC50,[1],> 10000 nM
CC[C@@]1(O)C(=O)OCc2c1cc1n(c2=O)Cc2cc3ccccc3nc2-1 [Camptothecin],IC50 at 72 h,Cytotoxicity assay [2],10 nM
same,IC50 at 72 h,Cytotoxicity assay [3],10 nM
same,IC50 at 72 h,Cytotoxicity assay [4],130 nM
COC(=O)[C@H]1[C@@H](O)[C@@]2(O)c3c(OC)cc(O[C@@H]4O[C@@H]([C@H](O)CO)CO[C@H]4OC)cc3O[C@@]2(c2ccc(OC)cc2)[C@@H]1c1ccccc1 [Silvestrol],IC50,Cytotoxicity assay [5],10 nM
same,IC50,Cytotoxicity assay [6],10 nM
"CN1C(=O)[C@@]23C[C@]4([C@]56C[C@@]78SS[C@@](C)(C(=O)N7[C@H]5Nc5ccccc56)N(C)C8=O)c5ccccc5N[C@@H]4N2C(=O)[C@]1(C)SS3 [11,11′-Dideoxyverticillin]","Tyrosine kinase inhibitory activity, EGFR",[7],nM range
same,"Tyrosine kinase inhibitory activity, VEGFR-1/Flt-1",[8],nM range
same,"Tyrosine kinase inhibitory activity, HER2/ErbB-2",[9],µM range
"CC[C@@]12SS[C@]3(C(=O)N1C)[C@@H](O)C1(C45c6ccccc6N[C@@H]4N4C(=O)[C@]6([C@@H](C)O)SS[C@]4(C(=O)N6C)[C@H]5O)c4ccccc4N[C@@H]1N3C2=O (some centres unmarked) [Gliocladicillin C (4), gliocladicillin C]",IC50,[1],> 10000 nM
same,IC50,EGFR tyrosine kinase,> 10000 nM
same,Cytotoxic activity on A549,A549 (adenocarcinoma),high cytotoxic activity
same,Cytotoxic activity on HepG2,[10],high cytotoxic activity
"CN1C(=O)[C@]23SS[C@@]1(C)C(=O)N2[C@H]1Nc2ccccc2[C@@]1([C@@]12c4ccccc4N[C@@H]1N1C(=O)[C@@]4(C)SS[C@]1(C(=O)N4C)[C@H]2O)[C@@H]3O [Verticillin A (3), verticillin A]",NF-κB assay activity (in words),[1],sub-micromolar range
same,IC50,[1],100 nM
same,IC50,EGFR tyrosine kinase,> 10000 nM
"CC[C@@]12SS[C@]3(C(=O)N1C)[C@@H](O)[C@]1(C45c6ccccc6N[C@@H]4N4C(=O)[C@@]6(CC)SS[C@@]4(C(=O)N6C)[C@H]5O)c4ccccc4N[C@@H]1N3C2=O (some centres unmarked) [Verticillin H (1), verticillin H]",IC50,[1],> 10000 nM
same,IC50,EGFR tyrosine kinase,> 10000 nM
"CC(O)[C@@]12SS[C@]3(C(=O)N1C)[C@@H](O)[C@]1([C@@]45c6ccccc6N[C@@H]4N4C(=O)[C@]6(C)SS[C@]4(C(=O)N6C)[C@H]5O)c4ccccc4N[C@@H]1N3C2=O (some centres unmarked) [Sch 52901 (2), Sch 52900]",NF-κB assay activity (in words),[1],sub-micromolar range
same,IC50,[1],500 nM
